The EternaBench riboswitch data

Tested on: MS2 coat protein
Experiment: apparent Kd, MS2 coat protein; higher = weaker binding; RNA-MaP array; FMN 200 µM where present
Outline: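 Apparent Kd: the median of filtered binding-curve fits from single clusters. Designs were transcribed on Illumina sequencing-chip clusters by stalled E. coli RNA polymerase and titrated with SNAP-549-labelled MS2 coat protein from 0.7 or 1.5 nM, doubling to 3 µM, in 100 mM Tris-HCl pH 7.5, 80 mM KCl, 4 mM MgCl2, BSA, DTT, yeast tRNA and Tween-20. Each series ran without and then with constant ligand, and green signal was normalised to red-channel RNA signal and control-cluster median Fmax.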

[1] = designed as: OFF switch for flavin mononucleotide, no ligand
[2] = ligand present: flavin mononucleotide, designed as: OFF switch for flavin mononucleotide
[3] = designed as: ON switch for flavin mononucleotide, no ligand
[4] = ligand present: flavin mononucleotide, designed as: ON switch for flavin mononucleotide

| Sequence | apparent Kd [1] | apparent Kd [2] | apparent Kd [3] | apparent Kd [4] |
| --- | --- | --- | --- | --- |
| UUUAUUUCGGCAGGAUAUACAUGUAUAUAUAUUCCCUCAUAUCUUAUUACAUGAGGAUCACCCAUGUAGAAGGGCCUUCUUCUC | 206 nM | 160 nM |  |  |
| GGACACCGAUCAGGAUAUACACGGCAUUCCAGAAACAUGAGGAUCACCCAUGUAGAAGGGAUCUGCGUCCUAAACAUAUCCAUU | 5.12 nM | 9.28 nM |  |  |
| UAGUAUCUGCAGGAUAUCAGUGGAAAACACGUAUGAGAAGGGCAGACAUGAGGAUCACCCAUGUAUAGGGUCCG | 81.4 nM | 206 nM |  |  |
| CCUAAGCGAAUCAAGAUGGAUAGAACAUGAGGAUCACCCAUGUAGGAUAUGCUACACAAAGUGUAGCAGAAGGACAAGCUUAGG | 25.9 nM | 40.5 nM |  |  |
| UCCUGGCGAGGAUAUACAAAGUUUUUCACGUUUUGUUACGAACAUGAGGAUCACCCAUGUAGAAGGUGCUACUG | 116 nM | 103 nM |  |  |
| ACAAGAUCAGGAUAUACAUGAGGAUCACCCAUGUAUAUCCAAAAAGGGCCUUCUACAUGUAGAAGGGAUCUUGU | 13.1 nM | 12.6 nM |  |  |
| UUUUUGUGAGGAUAUCAGUAGUAAAAUAAAUAAAUUACUACUGAGAAGGCACAUGAGGAUCACCCAUGUUCCUU | 14 nM | 30.3 nM |  |  |
| AGCAAGAGAGGAUAUACAUAGGAAAAAAAAGUCUGAUCCCUACAUGAGGAUCACCCAUGUAGAAGGCUCUGGCA | 69.5 nM | 24.7 nM |  |  |
| UAUAUUUUUAUAGGAUAUGGAUAUGAUGCAUAUCCAGAAGGGUGAAUAUAAUAUUUUCUGUACAUGAGGAUCACCCAUGUUUAU |  |  | 235 nM | 72.2 nM |
| CCAGCAACAUGAGGAUCACCCAUGUAGGAUAUCGCUAUUGUAAUCAUGAAACAUGAUUACAAUAGCGAGAAGGACAUAUGCUAA | 9.29 nM | 10.2 nM |  |  |
| CGGUCCCAUGUGAGGAUAUCGGAGCGAAAAUACUGCGAGAAGGUACAUGAGGAUCACCCAUGUCUCCUAUUGCC | 16.5 nM | 32.5 nM |  |  |
| AUAGGCCUAGGAUAUACAUGAGGAUCACCCAUGUUAACACUUCAAUCAAGUUAAUAUUGUAGAAGGAGGAAUAA | 30.4 nM | 29.4 nM |  |  |
| ACAAGAUCAGGAUAUACAUGAGGAUCACCCAUGUAUUUCAAAAAAAAACUUUCUUUAUGUAGAAGGGAUCUUGU | 14.7 nM | 13.5 nM |  |  |
| GGAUCAUGAGGAUAUCGAGGUUAGUACAUGAGGAUCACCCAUGUUAUCCAGGUCUCGUUUCGAGAAGGCAUGAUCC | 21.5 nM | 29.9 nM |  |  |
| CCAGCGAGUGUGAGGAUAUGCUGGUCCUUGGAUCAGCAGAAGGCACAUGAGGAUCACCCAUGUGAAAACGUUGG | 28.8 nM | 179 nM |  |  |
| UGGUACAUCGGAGGAUAUCAUGUAGAUACAUGAGGAUCACCCAUGUCGAUGGAGACAUCGGAGAUUGAGAAGGCCGAUGUACCU |  |  | 612 nM | 31.7 nM |
| CUAGCUAUCGGAGGAUAUUCAUACCGGAAACGGACAUGAGGAUCACCCAUGUGGCGAAAGCCAUGGGAGAAGGCCGAUAGCUAG |  |  | 1640 nM | 133 nM |
| AUCCUGCGAGGAUAUACAUAAUUUUUUUCAUUUUGUUUCGAACAUGAGGAUCACCCAUGUAGAAGGUGCUACAC | 32.1 nM | 29 nM |  |  |
| CUGUGACGGUGCGCAAGUGGACGUAGAAGGCUCACAUGAGGAUCACCCAUGUGGGCCUGCGAGUGAGAGGAUAUACGUUCGUGC | 5.28 nM | 5.56 nM |  |  |
| GCGCGCUAAGGAUAUACAUGAGGAUCACCCAUGUUGCUCUGAUGAGCGGGUGUAAGCUGUAGAAGGUAGAGCAA | 61.9 nM | 123 nM |  |  |
| GUAAAGUGAGGAUAUGGUGAGUAGUGCCUGAGCGCUGCUCACCAGAAGGCACAUGAGGAUCACCCAUGUAUAGC | 14.7 nM | 27.1 nM |  |  |
| UUCAUGUGAGGAUAUGUGAUCUGCUUUCUGUGUAGAUGAUCACAGAAGGCACAUGAGGAUCACCCAUGUAGAUC | 103 nM | 79.4 nM |  |  |
| UACAGCUUGACAGGAUAUACAUGUCAGCGAAAGCUGACUAUCUUAAUAACAUGAGGAUCACCCAUGUAGAAGGGUCGAGCUGUA | 16.8 nM | 26.6 nM |  |  |
| AGAAAGUCAGGAUAUCAGAAUAAGUCGAAAACGACUAGUAAUGAGAAGGGACAUGAGGAUCACCCAUGUAAGAA | 30.6 nM | 37.4 nM |  |  |

| Sequence | apparent Kd [1] | apparent Kd [2] | apparent Kd [3] | apparent Kd [4] |
| --- | --- | --- | --- | --- |
| GAUCCGUCCUAGAAGGCCAUCCAACAUGAGGAUCACCCAUGUGCGGACUGGAGGAUAUAGGUGGGAUAGGCCUAGGGCCCGGUC |  |  | 7.43 nM | 5.55 nM |
| GCAACGCUUGACAUGAGGAUCACCCAUGUUAGAUUGUUAUGUCAGGAUAUAGUCUAGAAACUAGACUAGAAGGGAUAUGUUGCU |  |  | 269 nM | 44.2 nM |
| GCCGUCAACGUAGGAUAUCUUCAGCCACAGCACAUUGCUGUACAUGAGGAUCACCCAUGUCCUGGAGAGAAGGACGGACGGCAG |  |  | 108 nM | 19.6 nM |
| GGUUGGCGAGGAUAUACAUGAGGAUCACCCAUGUGGUCCUGUGGCUGGUCAAAACUUUGUAGAAGGCGCGGGUC | 83.1 nM | 101 nM |  |  |
| AAAAUUUAUUGAGGAUAUUCAUACACUGCAUACGGAGAAGGCAAACAAUCAUGAGGACAUGAGGAUCACCCAUGUUGUGACCAU |  |  | 18.9 nM | 15.8 nM |
| AGUAAUUACGAAGGAUAUGCGCUCCUCGGGCUCGCAGAAGGUCGUACAUGAGGAUCACCCAUGUGUGAUCGCUCAUAGCCGCAA | 93.2 nM | 41.4 nM |  |  |
| CCUCUACAUGAGGAUCACCCAUGUGAGGAUAUCUCGGAGCAGCCAAUUAAAGCGCUCCAGAGAAGGCACGUGUA | 17.9 nM | 25.2 nM |  |  |
| ACUGGUCAAGGAUAUACAAUCGUGCUUCGGCACGUAAGAUCACAUGAGGAUCACCCAUGUAGAAGGUGACCAGU | 38.6 nM | 470 nM |  |  |
| UGUGAGUUGAUGUUAGAUAGGAGUACAUGAGGAUCACCCAUGUAGGAUAUUCAAAGACGAAGAUAGAAGAAGGACAUAGGUUUC | 21.4 nM | 18.1 nM |  |  |
| CUCAUCCUUACAGGCUGAGACAUGAGGAUCACCCAUGUAGGGAGAAGGGAGUUGGGCAUCUUGACUCAGGAUAUCCCGAAAGAC |  |  | 733 nM | 83.7 nM |
| UUUGACGUCGUAGGAUAUGUAGGAUAUUCCUACAUGAGGAUCACCCAUGUUGACAUGGAAGAAGGACAGAAGGACGAUGUCCAU |  |  | 304 nM | 5.56 nM |
| UUAAUCAUGUAGAAGGACGGAUAUUAAGAGAACGUAGGAUAUACAGAAGACAUGAGGAUCACCCAUGUGAACAUGGUACAUAGG | 241 nM | 62.5 nM |  |  |
| AAUCCACAUGAGGAUCACCCAUGUGAGGAUAUGAUACUAUGUACUUCGGUACAUAGUAUCAGAAGGCACAAAGG | 54.8 nM | 99.6 nM |  |  |
| AAAAAAAGAUCACAGGAUAUACGAAAAAAAACAUGAGGAUCACCCAUGUAAAAAAAAAAAAAAAAGUAGAAGGGUGAUCCAAAAAA |  |  | 160 nM | 279 nM |
| GGAUAGGACAGAGGAUAUACAGAUAGGAUCUACUAUCAAACAGUCCUUACAUGAGGAUCACCCAUGUAGAAGGCUGUCCUAUCG | 19.4 nM | 87.4 nM |  |  |
| UUUUAACAUGAGGAUCACCCAUGUGAGGAUAUCGAAAUUUAUAUUAAUAUUAUUUUAUCGAGAAGGCACAUUUU | 96.1 nM | 124 nM |  |  |
| GGGUGAGCUCAAGGAUAUCCAAAUCGGUUACAUGAGGAUCACCCAUGUCCGGGCGAAUAAAGGCCGGAGAAGGUGAGGGCCCUC |  |  | 67.5 nM | 180 nM |
| UCAUAAAUUCGAGGAUAUCGGUGAUAAAGAAGACGAGAAGGCGAUUAGAGAGAGAUGGUUAUAGACAUGAGGAUCACCCAUGUU |  |  | 33.9 nM | 24.1 nM |
| UCUUAUCUAGGAUAUCCACCUCCUCACAUGAGGAUCACCCAUGUGCAGAACAACGGUCUCGGAGAAGGAGGUAUUG | 25.9 nM | 25.3 nM |  |  |
| CUGUUAUAGGUCCAGAAUUACAACAUGAGGAUCACCCAUGUGCAGGAUAUCGGGAUAAUAAACGACGAGAAGGGCAUAGUCACG | 16.9 nM | 24.5 nM |  |  |
| CAUGGACGGUUAGGAUAUGACCUUUAAUGAAAGUCAGAAGGGAUCGCACAUGAGGAUCACCCAUGUCGCAGACUCGGGCGACUU | 14.9 nM | 21.1 nM |  |  |
| UCACGGUAUGUAGGAUAUGCAUAGCAUUGCUAUGCAGAAGGACAUGAGGAUCACCCAUGUAUGUAUUCCAUACUAAUCCCGUGU | 6.15 nM | 6.09 nM |  |  |
| GUGUAUCGCCUCGAGGAUAUCCUGUCAUGCACAUGAGGAUCACCCAUGUAAGAGCGAGUUUUUUGGGAGAAGGCGAGUUCUCGGU |  |  | 90.3 nM | 30.4 nM |
| GUGGUUGUCGUAGGAUAUGUAGGAUAUUCCUACAUGAGGAUCACCCAUGUUAGCAUGGAAGAAGGACAGAAGGACGAUGACCAG |  |  | 904 nM | 15.1 nM |
